Reference: ChEMBL document CHEMBL1140345, “Conformational constraint in oxazolidinone antibacterials. Synthesis and structure-activity studies of (azabicyclo[3.1.0]hexylphenyl)oxazolidinones” (2005)
Converted amounts (≈) assume the structure as drawn.

What was measured:
[1] = system: Staphylococcus aureus; experiment: Minimum inhibitory concentration against methicillin-susceptible Staphylococcus aureus UC9213; format: functional
Outline: (§1)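 MIC determined by standard broth microdilution following the NCCLS M7-A4 approved standard for dilution susceptibility testing of aerobically growing bacteria.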

[2] = system: Staphylococcus epidermidis; experiment: Minimum inhibitory concentration against methicillin-resistant Staphylococcus epidermidis UC12084; Range is from 1-2 ug/mL
[3] = system: Streptococcus pneumoniae; experiment: Minimum inhibitory concentration against penicillin-susceptible Streptococcus pneumoniae UC9912; Range is from 0.5-1 ug/mL; format: functional
Outline: (§2)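 Broth microdilution MIC following the NCCLS M7-A4 approved standard for dilution susceptibility testing of aerobically growing bacteria. The method is taken as accurate to within one dilution.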

[4] = system: Haemophilus influenzae; experiment: Minimum inhibitory concentration against ampicillin-reisitant Haemophilus influenzae UC30063; Range is from 8-16 ug/mL; format: functional; outline: as §2
[5] = system: Staphylococcus aureus; experiment: Minimum inhibitory concentration against methicillin, ciprofloxacin, rifampin, imipenem-resistant Staphylococcus aureus UC12673; format: functional; outline: as §1
[6] = system: Enterococcus faecalis; experiment: Minimum inhibitory concentration against Enterococcus faecalis UC9217; Range is from 2-4 ug/mL; format: functional; outline: as §2
[7] = system: Staphylococcus epidermidis; experiment: Minimum inhibitory concentration against methicillin-resistant Staphylococcus epidermidis UC12084
[8] = system: Haemophilus influenzae; experiment: Minimum inhibitory concentration against ampicillin-reisitant Haemophilus influenzae UC30063; format: functional; outline: as §2
[9] = system: Streptococcus pneumoniae; experiment: Minimum inhibitory concentration against penicillin-susceptible Streptococcus pneumoniae UC9912; format: functional; details: Streptococcus pneumoniae; read-out: MIC; outline: as §2
[10] = system: Escherichia coli; experiment: Minimum inhibitory concentration against Escherichia coli UC6674; format: functional; outline: as §2
[11] = system: Enterococcus faecalis; experiment: Minimum inhibitory concentration against Enterococcus faecalis UC9217; format: functional; outline: as §2
[12] = system: Moraxella catarrhalis; experiment: Minimum inhibitory concentration Moraxella catarrhalis; format: functional; outline: as §2
[13] = system: Haemophilus influenzae; experiment: Minimum inhibitory concentration against ampicillin-reisitant Haemophilus influenzae UC30063; Range is 8-16 ug/mL; format: functional; outline: as §1
[14] = system: Staphylococcus epidermidis; experiment: Minimum inhibitory concentration against methicillin-resistant Staphylococcus epidermidis UC12084; Range is from 0.5-1 ug/mL
[15] = system: Haemophilus influenzae; experiment: Minimum inhibitory concentration against ampicillin-reisitant Haemophilus influenzae UC30063; Range is from 4-8 ug/mL; format: functional; outline: as §2
[16] = system: Escherichia coli; experiment: Minimum inhibitory concentration against Escherichia coli UC6674; Range is 16-32 ug/mL; format: functional; outline: as §2
[17] = system: Staphylococcus aureus; experiment: Minimum inhibitory concentration against methicillin-susceptible Staphylococcus aureus UC9213; Range is 2-4 ug/mL; format: functional; outline: as §1
[18] = system: Staphylococcus epidermidis; experiment: Minimum inhibitory concentration against methicillin-resistant Staphylococcus epidermidis UC12084; Range is 0.5-1 ug/mL
[19] = system: Staphylococcus aureus; experiment: Minimum inhibitory concentration against methicillin, ciprofloxacin, rifampin, imipenem-resistant Staphylococcus aureus UC12673; Range is 2-4 ug/mL; format: functional; outline: as §1
[20] = system: Enterococcus faecalis; experiment: Minimum inhibitory concentration against Enterococcus faecalis UC9217; Range is 1-2 ug/mL; format: functional; outline: as §2
[21] = Haemophilus influenzae, read-out: MIC

Row | Compound | MIC [1] | MIC [5] | MIC [7] | MIC [8, 21] | MIC [9] | MIC [10] | MIC [11] | further results
1 | CCC(=O)NC[C@H]1CN(c2cc(F)c(N3C[C@@H]4[C@@H](N)[C@@H]4C3)c(F)c2)C(=O)O1 | 4 µg/mL (≈ 10.5 µM) | 4 µg/mL (≈ 10.5 µM) |  |  |  |  |  | MIC [2]: 2 µg/mL (≈ 5.26 µM); MIC [3]: 1 µg/mL (≈ 2.63 µM); MIC [4]: 16 µg/mL (≈ 42.1 µM); MIC [6]: 4 µg/mL (≈ 10.5 µM)
2 | CNC(=O)[C@H]1[C@@H]2CN(c3c(F)cc(N4C[C@H](CNC(C)=O)OC4=O)cc3F)C[C@@H]21 | 2 µg/mL (≈ 4.9 µM) | 2 µg/mL (≈ 4.9 µM) | 1 µg/mL (≈ 2.45 µM) | 16 µg/mL (≈ 39.2 µM) | 0.5 µg/mL (≈ 1.22 µM) | > 64 µg/mL | 1 µg/mL (≈ 2.45 µM) | 
3 | CC(=O)NC[C@H]1CN(c2cc(F)c(N3C[C@@H]4[C@H](C3)[C@H]4C(=O)NCc3ccco3)c(F)c2)C(=O)O1 | 2 µg/mL (≈ 4.22 µM) | 2 µg/mL (≈ 4.22 µM) | 1 µg/mL (≈ 2.11 µM) | > 64 µg/mL | 0.5 µg/mL (≈ 1.05 µM) |  | 1 µg/mL (≈ 2.11 µM) | 
4 | N[C@@H]1[C@H]2CN(c3c(F)cc(N4C[C@H](CNC(=O)C(Cl)Cl)OC4=O)cc3F)C[C@@H]12 | 4 µg/mL (≈ 9.19 µM) | 2 µg/mL (≈ 4.59 µM) | 2 µg/mL (≈ 4.59 µM) | 4 µg/mL (≈ 9.19 µM) | 0.5 µg/mL (≈ 1.15 µM) |  | 2 µg/mL (≈ 4.59 µM) | 
5 | COc1ccc(NC(=O)[C@H]2[C@@H]3CN(c4c(F)cc(N5C[C@H](CNC(C)=O)OC5=O)cc4F)C[C@@H]32)cn1 | 2 µg/mL (≈ 3.99 µM) | 2 µg/mL (≈ 3.99 µM) | 1 µg/mL (≈ 1.99 µM) | > 64 µg/mL | 0.5 µg/mL (≈ 0.997 µM) |  | 1 µg/mL (≈ 1.99 µM) | 
6 | CC(=O)NC[C@H]1CN(c2ccc(N3C[C@@H]4[C@H](C3)[C@H]4C(=O)O)c(F)c2)C(=O)O1 | 8 µg/mL (≈ 21.2 µM) | 4 µg/mL (≈ 10.6 µM) | 2 µg/mL (≈ 5.3 µM) | 16 µg/mL (≈ 42.4 µM) | 4 µg/mL (≈ 10.6 µM) | > 64 µg/mL | 4 µg/mL (≈ 10.6 µM) | 
7 | N[C@@H]1[C@H]2CN(c3c(F)cc(N4C[C@H](CNC(=O)C(F)F)OC4=O)cc3F)C[C@@H]12 | 4 µg/mL (≈ 9.94 µM) | 2 µg/mL (≈ 4.97 µM) | 2 µg/mL (≈ 4.97 µM) | 8 µg/mL (≈ 19.9 µM) | 1 µg/mL (≈ 2.49 µM) |  | 2 µg/mL (≈ 4.97 µM) | 
8 | CC(=O)NC[C@H]1CN(c2ccc(N3CCOCC3)c(F)c2)C(=O)O1 [LINEZOLID] |  |  | 1 µg/mL (≈ 2.96 µM) |  |  | > 64 µg/mL |  | MIC [12]: 4 µg/mL (≈ 11.9 µM); MIC [13]: 16 µg/mL (≈ 47.4 µM)
9 | CC(=O)NC[C@H]1CN(c2cc(F)c(N3C[C@@H]4[C@H](C3)[C@H]4C(=O)NCc3ccccn3)c(F)c2)C(=O)O1 | 4 µg/mL (≈ 8.24 µM) | 4 µg/mL (≈ 8.24 µM) | 1 µg/mL (≈ 2.06 µM) | > 64 µg/mL | 0.5 µg/mL (≈ 1.03 µM) |  | 1 µg/mL (≈ 2.06 µM) | 
10 | CC(=O)NC[C@H]1CN(c2cc(F)c(N3C[C@@H]4[C@H](C3)[C@H]4NC(=O)CO)c(F)c2)C(=O)O1 | 16 µg/mL (≈ 37.7 µM) | 16 µg/mL (≈ 37.7 µM) | 4 µg/mL (≈ 9.42 µM) | 64 µg/mL (≈ 151 µM) | 2 µg/mL (≈ 4.71 µM) | > 64 µg/mL | 8 µg/mL (≈ 18.8 µM) | 
11 | CC(=O)NC[C@H]1CN(c2cc(F)c(N3C[C@@H]4[C@H](C3)[C@H]4NS(C)(=O)=O)c(F)c2)C(=O)O1 | 4 µg/mL (≈ 9 µM) | 4 µg/mL (≈ 9 µM) | 1 µg/mL (≈ 2.25 µM) | 32 µg/mL (≈ 72 µM) | 1 µg/mL (≈ 2.25 µM) | > 64 µg/mL | 2 µg/mL (≈ 4.5 µM) | 
12 | CC(=O)NC[C@H]1CN(c2cc(F)c(N3C[C@@H]4[C@H](C3)[C@H]4C(=O)O)c(F)c2)C(=O)O1 | 2 µg/mL (≈ 5.06 µM) | 1 µg/mL (≈ 2.53 µM) |  |  | 1 µg/mL (≈ 2.53 µM) | > 64 µg/mL | 1 µg/mL (≈ 2.53 µM) | MIC [14]: 1 µg/mL (≈ 2.53 µM); MIC [15]: 8 µg/mL (≈ 20.2 µM)
13 | CC(=O)NC[C@H]1CN(c2cc(F)c(N3C[C@@H]4[C@H](C3)[C@H]4C(=O)Nc3ccc4c(c3)OCO4)c(F)c2)C(=O)O1 | 1 µg/mL (≈ 1.94 µM) | 1 µg/mL (≈ 1.94 µM) | 0.5 µg/mL (≈ 0.972 µM) | > 64 µg/mL | 0.5 µg/mL (≈ 0.972 µM) |  | 1 µg/mL (≈ 1.94 µM) | 
14 | O=C(NC[C@H]1CN(c2cc(F)c(N3C[C@@H]4[C@H](C3)[C@H]4C(=O)O)c(F)c2)C(=O)O1)C(Cl)Cl | 1 µg/mL (≈ 2.15 µM) | 0.5 µg/mL (≈ 1.08 µM) | 0.5 µg/mL (≈ 1.08 µM) | 4 µg/mL (≈ 8.62 µM) | 0.5 µg/mL (≈ 1.08 µM) |  | 0.5 µg/mL (≈ 1.08 µM) | 
15 | CC(=O)NC[C@H]1CN(c2cc(F)c(N3C[C@@H]4[C@@H](N)[C@@H]4C3)c(F)c2)C(=O)O1 (stereo in doubt; 18b) |  |  |  |  | 0.5 µg/mL (≈ 1.36 µM) |  |  | MIC [16]: 32 µg/mL (≈ 87.3 µM); MIC [17]: 4 µg/mL (≈ 10.9 µM); MIC [18]: 1 µg/mL (≈ 2.73 µM); MIC [8]: 8 µg/mL (≈ 21.8 µM); MIC [19]: 4 µg/mL (≈ 10.9 µM); MIC [20]: 2 µg/mL (≈ 5.46 µM)
